ChEMBL document CHEMBL1140904, “Synthesis and analysis of novel glycerolipids for the treatment of metabolic syndrome” (J Med Chem, 2009)

Tests used:
Rattus norvegicus [1] = experiment: Effect on fatty acid composition in Wistar rat assessed as change in plasma LCPUFA, n-6 level at dose equivalent to 250 umol of tetradecylthioacetic acid, po after 6 days; assay type: functional
Rattus norvegicus [2] = experiment: Effect on fatty acid composition in Wistar rat assessed as change in plasma 18;2, n-6 level at dose equivalent to 250 umol of tetradecylthioacetic acid, po after 6 days; assay type: functional
Rattus norvegicus [3] = experiment: Effect on fatty acid composition in Wistar rat assessed as change in liver LCPUFA, n-6 level at dose equivalent to 250 umol of tetradecylthioacetic acid, po after 6 days; assay type: functional
In short: (§1)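 Male Wistar rats were gavaged once daily for 6 days with compound in 0.5% CMC at 85 or 250 µmol TTA-equivalent per animal. Controls received palmitic acid. Liver was homogenized in 0.25 M sucrose/10 mM HEPES pH 7.4/1 mM EDTA at 0-4 °C. Lipids were extracted with chloroform:methanol 2:1 and spiked with 21:0 internal standard. Fatty acids were BF3-methanol transesterified and quantified as wt%. Values are mean ± SD, n=5.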

Rattus norvegicus [4] = experiment: Effect on fatty acid composition in Wistar rat assessed as change in liver saturated fatty acid level at dose equivalent to 85 umol of tetradecylthioacetic acid, po after 6 days; assay type: functional; in short: as §1
Rattus norvegicus [5] = experiment: Effect on fatty acid composition in Wistar rat assessed as change in plasma saturated fatty acid level at dose equivalent to 250 umol of tetradecylthioacetic acid, po after 6 days; assay type: functional
Rattus norvegicus [6] = experiment: Decrease in plasma cholesterol level in po dosed Wistar rat after 6 days; assay type: functional, organism-based
In short: (§2)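 Male Wistar rats (170-210 g), housed in pairs with chow and water, were gavaged once daily for 6 days with test lipid in 0.5% (w/v) carboxymethylcellulose at 85 or 250 µmol TTA-equivalent per animal. Controls received palmitic acid in CMC. Plasma triacylglycerol and cholesterol were measured with an enzymatic kit, and liver levels were also determined. Values are mean ± SD, n=5 rats.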

Rattus norvegicus [7] = experiment: Effect on fatty acid composition in Wistar rat assessed as change in liver LCn-6/18:2 level at dose equivalent to 85 umol of tetradecylthioacetic acid, po after 6 days; assay type: functional; in short: as §1
Rattus norvegicus [8] = experiment: Effect on fatty acid composition in Wistar rat assessed as change in liver 18;2, n-6 level at dose equivalent to 85 umol of tetradecylthioacetic acid, po after 6 days; assay type: functional; in short: as §1
Rattus norvegicus [9] = experiment: Effect on fatty acid composition in Wistar rat assessed as change in plasma LCn-6/18:2 level at dose equivalent to 250 umol of tetradecylthioacetic acid, po after 6 days; assay type: functional
Rattus norvegicus [10] = experiment: Effect on fatty acid composition in Wistar rat assessed as change in liver MUFA level at dose equivalent to 250 umol of tetradecylthioacetic acid, po after 6 days; assay type: functional; in short: as §1
Rattus norvegicus [11] = experiment: Effect on fatty acid composition in Wistar rat assessed as change in plasma MUFA level at dose equivalent to 85 umol of tetradecylthioacetic acid, po after 6 days; assay type: functional
Rattus norvegicus [12] = experiment: Induction of PPAR-alpha-regulated CPT2 activity in po dosed Wistar rat after 6 days; assay type: functional, organism-based
In short: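 Wistar rats were dosed orally for 6 days (85 or 250 µmol TTA-equivalent in 0.5% CMC; palmitic acid controls). CPT-II activity was measured in the liver mitochondrial fraction, prepared from sucrose/HEPES pH 7.4/EDTA homogenate at 0-4 °C. Means ± SD from 5 rats per group.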

Rattus norvegicus [13] = experiment: Effect on fatty acid composition in Wistar rat assessed as change in plasma saturated fatty acid level at dose equivalent to 85 umol of tetradecylthioacetic acid, po after 6 days; assay type: functional
Rattus norvegicus [14] = experiment: Effect on fatty acid composition in Wistar rat assessed as change in liver MUFA level at dose equivalent to 85 umol of tetradecylthioacetic acid, po after 6 days; assay type: functional; in short: as §1
Rattus norvegicus [15] = experiment: Increase in [1-14C]palmitoyl-CoA oxidation in po dosed Wistar rat liver homogenate after 6 days; assay type: functional, organism-based
In short: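 Rats were dosed by gastric intubation for 6 days with 85 or 250 µmol TTA-equivalent in 0.5% CMC, with palmitic acid controls. Liver was homogenized in 0.25 M sucrose, 10 mM HEPES pH 7.4, 1 mM EDTA at 0-4 °C. Palmitoyl-CoA oxidation was read as acid-soluble products from [1-14C]-palmitoyl-CoA in the postnuclear fraction. Mean ± SD, n=5.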

Rattus norvegicus [16] = experiment: Effect on fatty acid composition in Wistar rat assessed as change in plasma PUFA level at dose equivalent to 250 umol of tetradecylthioacetic acid, po after 6 days; assay type: functional
Rattus norvegicus [17] = experiment: Plasma concentration in Wistar rat assessed as tetradecylthioacetic acid at dose equivalent to 85 umol of tetradecylthioacetic acid, po after 6 days; assay type: ADME, organism-based; details: in vivo, 144 h
Rattus norvegicus [18] = experiment: Effect on fatty acid composition in Wistar rat assessed as change in liver 18;2, n-6 level at dose equivalent to 250 umol of tetradecylthioacetic acid, po after 6 days; assay type: functional; in short: as §1
Rattus norvegicus [19] = experiment: Induction of PPAR-alpha-regulated fatty acyl-CoA oxidase activity in po dosed Wistar rat after 6 days; assay type: functional, organism-based
In short: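 Rats were dosed by gastric intubation for 6 days at 85 or 250 µmol TTA-equivalent in 0.5% CMC, with palmitic acid controls. Fatty acyl-CoA oxidase was measured in the liver postnuclear fraction by a coupled assay, following H2O2 production as the rise in dichlorofluorescein absorbance with palmitoyl-CoA. Mean ± SD, n=5.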

Rattus norvegicus [20] = experiment: Effect on fatty acid composition in Wistar rat assessed as change in plasma LCn-6/18:2 level at dose equivalent to 85 umol of tetradecylthioacetic acid, po after 6 days; assay type: functional
Rattus norvegicus [21] = experiment: Plasma concentration in Wistar rat assessed as tetradecylthioacetic acid at dose equivalent to 250 umol of tetradecylthioacetic acid, po after 6 days; assay type: ADME, organism-based; details: in vivo, 144 h
Rattus norvegicus [22] = experiment: Effect on fatty acid composition in Wistar rat assessed as change in liver saturated fatty acid level at dose equivalent to 250 umol of tetradecylthioacetic acid, po after 6 days; assay type: functional; in short: as §1
Liver = experiment: Drug concentration in Wistar rat liver assessed as tetradecylthioacetic acid at dose equivalent to 85 umol of tetradecylthioacetic acid, po after 6 days; assay type: ADME, organism-based; details: in vivo, 144 h; in short: as §1
Rattus norvegicus [23] = experiment: Effect on fatty acid composition in Wistar rat assessed as change in liver PUFA level at dose equivalent to 85 umol of tetradecylthioacetic acid, po after 6 days; assay type: functional; in short: as §1
Rattus norvegicus [24] = experiment: Effect on fatty acid composition in Wistar rat assessed as change in plasma 18;2, n-6 level at dose equivalent to 85 umol of tetradecylthioacetic acid, po after 6 days; assay type: functional
Rattus norvegicus [25] = experiment: Effect on fatty acid composition in Wistar rat assessed as change in plasma MUFA level at dose equivalent to 250 umol of tetradecylthioacetic acid, po after 6 days; assay type: functional
Rattus norvegicus [26] = experiment: Effect on fatty acid composition in Wistar rat assessed as change in plasma LCPUFA, n-6 level at dose equivalent to 85 umol of tetradecylthioacetic acid, po after 6 days; assay type: functional
Rattus norvegicus [27] = experiment: Induction of PPAR-alpha-regulated HMG-CoA synthase activity in po dosed Wistar rat after 6 days; assay type: functional, organism-based
In short: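 Wistar rats were gavaged daily for 6 days at 85 or 250 µmol TTA-equivalent in 0.5% CMC, with palmitic acid controls. HMG-CoA synthase activity was assayed in the liver postnuclear fraction by the Clinkenbeard method. Mean ± SD, 5 rats/group.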

Rattus norvegicus [28] = experiment: Effect on fatty acid composition in Wistar rat assessed as change in liver LCPUFA, n-6 level at dose equivalent to 85 umol of tetradecylthioacetic acid, po after 6 days; assay type: functional; in short: as §1
Rattus norvegicus [29] = experiment: Effect on fatty acid composition in Wistar rat assessed as change in plasma PUFA level at dose equivalent to 85 umol of tetradecylthioacetic acid, po after 6 days; assay type: functional
Rattus norvegicus [30] = experiment: Effect on fatty acid composition in Wistar rat assessed as change in liver PUFA level at dose equivalent to 250 umol of tetradecylthioacetic acid, po after 6 days; assay type: functional; in short: as §1
Rattus norvegicus [31] = experiment: Effect on fatty acid composition in Wistar rat assessed as change in liver LCn-6/18:2 level at dose equivalent to 250 umol of tetradecylthioacetic acid, po after 6 days; assay type: functional; in short: as §1
Rattus norvegicus [32] = experiment: Decrease in plasma triacylglycerol level in po dosed Wistar rat after 6 days; assay type: functional, organism-based; in short: as §2

With CCCCCCCCCCCCCCSCC(=O)OCC(COC(=O)CSCCCCCCCCCCCCCC)OC(=O)CSCCCCCCCCCCCCCC [TRITETRADECYLTHIOACETYL GLYCEROL] the Activity (Rattus norvegicus [1]) was 22.24%, the Activity (Rattus norvegicus [2]) was 18.25% and the Activity (Rattus norvegicus [3]) was 28.73%. The Activity (Rattus norvegicus [4]) was 39.82%, the Activity (Rattus norvegicus [5]) was 34.67% and the Activity (Rattus norvegicus [6]) was “Dose-dependent effect”. The Activity (Rattus norvegicus [7]) was 2.3%, the Activity (Rattus norvegicus [8]) was 11.28% and the Activity (Rattus norvegicus [9]) was 1.22%. The Activity (Rattus norvegicus [10]) was 15.91%, the Activity (Rattus norvegicus [11]) was 21.8% and the Activity (Rattus norvegicus [12]) was “Dose-dependent effect”. The Activity (Rattus norvegicus [13]) was 36.21%, the Activity (Rattus norvegicus [14]) was 17.27% and the Activity (Rattus norvegicus [15]) was “Dose-dependent effect”. It also gave an Activity (Rattus norvegicus [16]) of 2.29%, a Drug uptake (Rattus norvegicus [17]) of 0.51% and an Activity (Rattus norvegicus [18]) of 10.7%. The Activity (Rattus norvegicus [19]) was “Dose-dependent effect”, the Activity (Rattus norvegicus [20]) was 0.98% and the Drug uptake (Rattus norvegicus [21]) was 1.49%. It also gave an Activity (Rattus norvegicus [22]) of 38.98%, a Drug uptake (Liver) of 0.69% and a Drug uptake (Liver; in the assay text read “equivalent to 250 umol” for “equivalent to 85 umol”) of 2.04%. It also gave an Activity (Rattus norvegicus [23]) of 5.18%, an Activity (Rattus norvegicus [24]) of 19.73% and an Activity (Rattus norvegicus [25]) of 21.63%. The Activity (Rattus norvegicus [26]) was 19.08%, the Activity (Rattus norvegicus [27]) was “Dose-dependent effect” and the Activity (Rattus norvegicus [28]) was 25.81%. The Activity (Rattus norvegicus [29]) was 2.35%, the Activity (Rattus norvegicus [30]) was 4.97% and the Activity (Rattus norvegicus [31]) was 2.7%. For the same compound, the Activity (Rattus norvegicus [32]) was “Dose-dependent effect”.
